Compound activity from PubChem.
An excerpt weighted towards active compounds, which were near 1.9% of everything screened.
CHRM5 antagonist = antagonists of human muscarinic M5 receptor (CHRM5); P08912; inhibition, % at 3 µM; CHO-hM5 cells, Fluo-8 calcium fluorescence, ACh EC80; hit rate 0.59% among 360,000; AID 624040;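 active = inhibition above a per-plate cutoff, the mean of that plate's test compounds plus 3 SD, cut at about 27% in these data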;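 also: 0% = acetylcholine EC80 with DMSO and 100% = DMSO without agonist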
Target sequence (P08912 whole entry, looked up): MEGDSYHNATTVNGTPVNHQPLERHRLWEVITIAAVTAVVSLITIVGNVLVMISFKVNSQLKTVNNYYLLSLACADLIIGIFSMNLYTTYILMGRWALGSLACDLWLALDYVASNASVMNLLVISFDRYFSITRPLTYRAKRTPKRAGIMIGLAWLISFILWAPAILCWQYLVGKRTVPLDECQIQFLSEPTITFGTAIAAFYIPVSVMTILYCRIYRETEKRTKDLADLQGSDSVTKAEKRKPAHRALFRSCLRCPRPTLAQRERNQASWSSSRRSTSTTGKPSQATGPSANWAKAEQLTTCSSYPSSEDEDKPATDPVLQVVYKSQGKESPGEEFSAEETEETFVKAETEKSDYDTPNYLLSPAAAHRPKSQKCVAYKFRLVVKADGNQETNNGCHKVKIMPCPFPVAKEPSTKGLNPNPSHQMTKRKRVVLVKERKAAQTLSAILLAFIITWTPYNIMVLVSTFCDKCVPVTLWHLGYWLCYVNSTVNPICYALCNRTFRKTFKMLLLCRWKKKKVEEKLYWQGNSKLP
M4 antag = antagonists of human muscarinic M4 receptor (CHRM4). inhibition, % at 3 µM. hit rate 0.73% among 360,000. CHO-hM4 cells, ACh EC80, Fluo-8 calcium fluorescence. AID 624125;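 active = inhibition above its plate's cutoff, the mean inhibition of sample wells plus 3 SD, cut at about 27% in these data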;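 also: 0% = acetylcholine EC80 with DMSO and 100% = DMSO without agonist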
M5 ag = agonists of human muscarinic M5 receptor (CHRM5); activation, % at 3 µM; P08912; hit rate 0.19% among 360,000; CHO-K1 hM5 cells, Fluo-8 calcium fluorescence; 0% DMSO wells, 100% maximal acetylcholine response;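 active = activation above the run's mean over test compounds plus 3 SD, cut at about 23% in these data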;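 also: signal is peak over basal fluorescence ratio across the kinetic read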
M5 PAM = positive allosteric modulators of human muscarinic M5 receptor | P08912 | CHO-K1 hM5, Fluo-8 calcium, ACh EC20 PAM; 0% = ACh EC20, 100% = ACh EC100 | activation, % at 3 µM | hit rate 0.3% among 360,000;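 active = activation above the run cutoff, the mean activation of all test compounds plus 3 SD, cut at about 18% in these data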
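Assay system: CHO-K1 hM5 cells / Incubation: Fluo-8 loading 80 min at 37 °C plus 30 min room temperature / Technique: Fluo-8 calcium dye fluorescence, kinetic read / Repeats: single replicate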
CHRM4 agonist = CHRM4 agonism in calcium assay; activation, % at 3 µM; CHO-K1 hM4/Gqi5, Fluo-8 calcium fluorescence; vehicle 0%, full acetylcholine response 100%; hit rate 0.14% among 360,000; P08173;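 active = activation above the run mean over all test wells plus 3 SD, cut at about 32% in these data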;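 also: peak over basal fluorescence ratio per well then scaled between controls; 0% = DMSO wells and 100% = acetylcholine at EC100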
CHRM4 PAM = positive allosteric modulators of human muscarinic M4 receptor; P08173; CHO-K1 hM4/Gqi5, Fluo-8 calcium fluorescence, ACh EC20; 0% = ACh EC20, 100% = maximal ACh; activation, % at 3 µM; hit rate 0.4% among 360,000;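 active = activation above its plate's cutoff, the mean activation of sample wells plus 3 SD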
* marks the source's active call; other numbers are inactive results; ! = not active in a repeat.

SMILES	CHRM5 antagonist	M4 antag	M5 ag	M5 PAM	CHRM4 agonist	CHRM4 PAM
COc1ccc(Nc2ncc(C(=O)N3CCC(C(N)=O)CC3)c3ccccc23)cc1	10	5	-3	5	0	-6
Cc1ccc(Cn2c(N/N=C/c3ccncc3)nc3c2c(=O)n(C)c(=O)n3C)cc1	0	-6	-5	1	3	-1
CCCS(=O)(=O)NC(=O)C1(C)CCN(C(=O)Cc2ccc(OC)cc2)C1 (stereo unspecified)	-4	3	1	-1	1	3
Cc1ccc(/C=N/N2CCN(Cc3ccccc3)CC2)o1	5	9	-5	-3	1	1
CC[C@@H](C(=O)[C@@H](C)[C@@H](O)[C@H](C)CCc1ccc(C)c(O)c1C(=O)O)[C@H]1O[C@](CC)([C@H]2CC[C@](O)(CC)[C@H](C)O2)C[C@@H]1C	0	5	27*	-14	72*	-11
Cc1ccc(S(=O)(=O)Oc2ccc(C)cc2/C=N/N=C2\NC(=O)C(C)S2)cc1 (stereo unspecified)	-14	7	-9	18*	0	3
Cc1ccsc1C(=O)OCC(=O)N1C(C)CCCC1C (stereo unspecified)	9	8	-3	-2	1	0
COc1ccc(Cc2c(C3CCCCC3)nc3ccc(Br)cn23)c(C)c1	7	-1	-1	4	1	-5
O=C(Nc1ccccc1-c1nc2ccccc2[nH]1)c1ccc(N2C(=O)CCC2=O)cc1	27*	5	2	-14	6	-4
COc1ccc(/C=C2/SC(=O)N(CC(=O)NCCC(C)C)C2=O)cc1OC	8	6	3	1	0	1
Cc1nnc(SCC(=O)c2cc(C)n(-c3ccc4c(c3)OCO4)c2C)s1	27*	13	-1	-11	11	-22
Cc1noc(C)c1CSCC(=O)Nc1ccc(S(C)(=O)=O)cc1	-6	-5	4	4	1	-1
O=C(NCc1cccnc1)C(=O)C1C(=O)Nc2ccccc21 (stereo unspecified)	-13	-17	4	18*	2	1
CC(C)n1cc(CN2CCC(Oc3ccc(C(=O)N4CCCCC4)cc3)CC2)cn1	12	2	-7	3	0	-3
O=C(Nc1ccc(Cl)cc1)C1CCN(C(=O)c2cccs2)CC1	0	2	-1	-2	3	2
CCCCCCCCCCOC(=O)Cn1c(COc2ccc(OC)cc2)[n+](C)c2ccccc21	28*!	32*!	-7	-14	1	-13
O=C(Nc1ccc(-c2nc3ccc(NC(=O)c4cccs4)cc3[nH]2)cc1)c1cccs1	27*	46*	0	-14	5	-22
COc1ccc(N2C(=O)CSC23C(=O)N2c4c(cccc43)C(C)=CC2(C)C)cc1 (stereo unspecified)	-3	4	-5	4	-2	-8
Cc1nc(NC(=O)c2ccc(Br)o2)ccc1Br	2	-5	0	6	0	16*
COc1ccc(N2CCOCC2)c(NC(=O)c2ccco2)c1	15	2	-2	1	1	-2
CCC1CCCCN1S(=O)(=O)c1ccc(S(=O)(=O)N(Cc2cccs2)C2CC2)cc1 (stereo unspecified)	11	45*	-4	-22	5	-18
NC1=NC[C@@H](CC2CCCCC2)N1CCc1cc(C(F)(F)F)cc(C(F)(F)F)c1	45*	24	-3	-20	-1	-14
CC(Oc1ccccc1)c1nnc(SCC(=O)NC2CC2)n1C (stereo unspecified)	3	1	-4	-7	2	20*
O=C(CNC(=O)c1ccccc1F)N/N=C/c1cn[nH]c1-c1ccccc1	29*	17	-9	-21	3	-12
CCN(CC(=O)Nc1ccc(NC(C)=O)cc1)C(=O)c1ccc(N(C)S(=O)(=O)c2ccc(C)cc2)cc1	10	1	-2	1	1	-2
SMILES	CHRM5 antagonist	M4 antag	M5 ag	M5 PAM	CHRM4 agonist	CHRM4 PAM
COc1cc(-c2nc3ccccn3c2NCc2ccccc2)ccc1SC1CCCCC1	15	27*	-3	-18	6	-6
COc1cccc(/C=N/Nc2nc(Nc3ccccc3)nc(-n3nc(C)cc3C)n2)c1O	16	18	1	-15	43*	-19
CCc1ccc(/C=N/NC(=O)c2nnn(-c3nonc3N)c2CN2CCOCC2)cc1	1	1	0	0	2	-1
CCOC(=O)c1c(NC(=O)CSc2nnc(-c3ccco3)o2)sc(C(C)=O)c1C	-6	-1	1	0	2	0
COc1cc(/C=C/C(=O)O)cc(S(=O)(=O)NCc2ccco2)c1OC	5	0	-1	7	2	3
CCOC(=O)C1=C(COC(=O)CNS(=O)(=O)c2ccc(NC(C)=O)cc2)NC(=O)NC1C (stereo unspecified)	7	-5	2	0	2	22*
CC(C)CC1OC(C(C)C)Cc2[nH]c(=S)[nH]c(=O)c21 (stereo unspecified)	3	4	2	-2	0	7
COc1cccc(N2CCN(C(=O)CC(C)(C)CC3=NS(=O)(=O)c4ccccc4N3)CC2)c1	27*	1	2	-18	26	-15
CN(C)CC/C=C1/c2cc(F)ccc2CSc2ccc(F)cc21	98*	84*	-7	-20	1	-37
O=C(Nc1c(Cl)cccc1Cl)Oc1cccc2cccnc12	-4	-4	-3	1	2	3
C[C@H]1c2cccc(O)c2C(O)=C2C(=O)[C@]3(O)C(O)=C(C(N)=O)C(=O)[C@@H](N(C)C)[C@@H]3[C@@H](O)[C@@H]21	7	8	27*	-15	0	-3
CC(NC(=O)c1ccc(Cl)cc1Cl)C(c1ccccc1)N1CCOCC1 (stereo unspecified)	7	-1	-3	-3	0	2
CCC(O)C1CCN(C(=O)c2cc(COc3ccc4ncccc4c3)on2)CC1 (stereo unspecified)	35*	21	8	-15	15	-15
N#Cc1csc(CCNC(=O)c2ccccc2)n1	2	7	0	1	0	-3
CCCCc1nnc(NC(=O)C23CC4CC(CC(NC(C)=O)(C4)C2)C3)s1	33*	11	-3	-11	1	-4
COC(=O)C1(C(=O)OC)C[C@H](c2ccc(OC)cc2)N(Cc2ccccc2OC)[C@@H]1c1ccccc1	-10	-5	-1	-5	-1	-4
O=C(O)c1ccccc1NS(=O)(=O)c1ccc(NN=Cc2ccccc2F)c([N+](=O)[O-])c1	-6	-19	1	10	-1	24*
